What was measured:
Settings in all cases: stereoisomer not certain
[1] = target: T1, UniProt Q8VGX8
T1 sequence (whole entry): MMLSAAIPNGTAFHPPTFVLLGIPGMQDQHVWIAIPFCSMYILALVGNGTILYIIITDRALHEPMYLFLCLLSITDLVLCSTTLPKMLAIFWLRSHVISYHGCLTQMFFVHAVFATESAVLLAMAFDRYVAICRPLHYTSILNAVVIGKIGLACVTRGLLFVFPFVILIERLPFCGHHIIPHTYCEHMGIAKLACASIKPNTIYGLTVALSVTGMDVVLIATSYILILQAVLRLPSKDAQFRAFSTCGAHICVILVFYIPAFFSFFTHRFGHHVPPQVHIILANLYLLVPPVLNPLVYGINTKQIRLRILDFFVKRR
Procedure, shortened: (§1)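 Assay methods differ from source to source, frequently being transient luciferase assays in mammalian cell lines. For each receptor–molecule pair, the label responsive (active) applies when the original authors judged the measured signal statistically different from baseline, and non-responsive (inactive) applies otherwise.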

[2] = target: T2, UniProt Q8VGY6
T2 sequence (whole entry): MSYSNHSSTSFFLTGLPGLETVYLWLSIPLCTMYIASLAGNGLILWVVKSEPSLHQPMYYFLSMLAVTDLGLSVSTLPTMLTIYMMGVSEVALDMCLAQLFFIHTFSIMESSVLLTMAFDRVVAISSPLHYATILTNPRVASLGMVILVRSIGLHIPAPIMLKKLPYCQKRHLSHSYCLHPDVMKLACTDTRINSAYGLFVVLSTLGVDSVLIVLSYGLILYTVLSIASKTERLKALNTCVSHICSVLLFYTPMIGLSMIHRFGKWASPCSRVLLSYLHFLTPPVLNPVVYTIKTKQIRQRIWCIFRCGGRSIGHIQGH
Procedure, shortened: as §1

[3] = target: T3, UniProt Q8VGZ2
T3 sequence (whole entry): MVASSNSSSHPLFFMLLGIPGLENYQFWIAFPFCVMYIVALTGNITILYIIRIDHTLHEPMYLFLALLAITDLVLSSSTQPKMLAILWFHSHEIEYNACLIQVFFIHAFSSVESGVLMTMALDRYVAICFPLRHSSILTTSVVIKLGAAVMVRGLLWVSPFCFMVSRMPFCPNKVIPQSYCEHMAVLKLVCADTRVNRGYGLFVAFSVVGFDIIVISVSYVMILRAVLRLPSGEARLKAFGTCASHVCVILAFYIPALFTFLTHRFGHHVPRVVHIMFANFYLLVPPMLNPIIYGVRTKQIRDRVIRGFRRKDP
Procedure, shortened: as §1

[4] = target: T4, UniProt Q8VGZ7
T4 sequence (whole entry): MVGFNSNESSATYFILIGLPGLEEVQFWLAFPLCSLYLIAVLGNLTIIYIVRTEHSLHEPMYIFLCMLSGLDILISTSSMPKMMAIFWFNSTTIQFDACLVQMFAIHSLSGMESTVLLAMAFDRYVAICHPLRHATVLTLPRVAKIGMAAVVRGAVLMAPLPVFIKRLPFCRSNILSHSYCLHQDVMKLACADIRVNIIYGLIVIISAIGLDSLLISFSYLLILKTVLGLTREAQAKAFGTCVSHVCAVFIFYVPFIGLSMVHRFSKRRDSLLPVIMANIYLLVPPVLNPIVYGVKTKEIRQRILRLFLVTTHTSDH
Procedure, shortened: as §1

[5] = target: T5, UniProt Q8VH10
T5 sequence (whole entry): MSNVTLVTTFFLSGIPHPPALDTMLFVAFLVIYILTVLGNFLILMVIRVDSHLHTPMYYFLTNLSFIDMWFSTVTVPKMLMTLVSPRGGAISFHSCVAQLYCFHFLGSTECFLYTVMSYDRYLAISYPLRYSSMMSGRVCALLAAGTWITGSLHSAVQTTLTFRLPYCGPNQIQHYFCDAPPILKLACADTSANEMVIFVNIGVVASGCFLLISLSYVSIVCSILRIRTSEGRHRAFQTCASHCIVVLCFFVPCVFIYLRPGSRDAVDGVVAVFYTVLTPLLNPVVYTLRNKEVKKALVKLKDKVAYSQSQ
Procedure, shortened: as §1

[6] = target: T6, UniProt Q8VH20
T6 sequence (whole entry): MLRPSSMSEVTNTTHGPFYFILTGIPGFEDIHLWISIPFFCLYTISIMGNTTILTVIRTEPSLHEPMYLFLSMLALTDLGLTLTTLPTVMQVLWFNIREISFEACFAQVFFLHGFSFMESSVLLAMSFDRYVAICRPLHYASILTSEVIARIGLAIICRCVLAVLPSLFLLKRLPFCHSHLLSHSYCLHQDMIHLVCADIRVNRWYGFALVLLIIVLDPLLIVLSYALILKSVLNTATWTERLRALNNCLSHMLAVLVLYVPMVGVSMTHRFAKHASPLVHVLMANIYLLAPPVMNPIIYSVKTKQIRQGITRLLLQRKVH
Procedure, shortened: as §1

[7] = target: T7, UniProt Q8VH18
T7 sequence (whole entry): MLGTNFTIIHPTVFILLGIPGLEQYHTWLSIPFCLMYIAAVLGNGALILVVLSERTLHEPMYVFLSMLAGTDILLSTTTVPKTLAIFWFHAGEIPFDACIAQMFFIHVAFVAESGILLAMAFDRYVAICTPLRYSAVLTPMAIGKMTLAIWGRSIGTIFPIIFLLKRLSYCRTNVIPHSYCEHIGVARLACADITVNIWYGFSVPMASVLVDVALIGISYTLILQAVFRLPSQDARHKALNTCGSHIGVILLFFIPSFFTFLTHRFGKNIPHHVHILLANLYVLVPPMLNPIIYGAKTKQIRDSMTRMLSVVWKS
Procedure, shortened: as §1

[8] = target: T8, UniProt Q8VH16
T8 sequence (whole entry): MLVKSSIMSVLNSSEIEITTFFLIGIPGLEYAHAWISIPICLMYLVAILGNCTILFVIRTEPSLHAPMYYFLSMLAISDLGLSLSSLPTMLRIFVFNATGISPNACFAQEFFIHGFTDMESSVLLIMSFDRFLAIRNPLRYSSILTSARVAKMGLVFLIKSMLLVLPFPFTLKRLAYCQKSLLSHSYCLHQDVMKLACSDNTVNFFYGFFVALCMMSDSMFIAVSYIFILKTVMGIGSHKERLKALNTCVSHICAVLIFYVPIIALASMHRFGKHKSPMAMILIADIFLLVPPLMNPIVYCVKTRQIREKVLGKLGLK
Procedure, shortened: as §1

[9] = target: T9, UniProt Q8VH21
T9 sequence (whole entry): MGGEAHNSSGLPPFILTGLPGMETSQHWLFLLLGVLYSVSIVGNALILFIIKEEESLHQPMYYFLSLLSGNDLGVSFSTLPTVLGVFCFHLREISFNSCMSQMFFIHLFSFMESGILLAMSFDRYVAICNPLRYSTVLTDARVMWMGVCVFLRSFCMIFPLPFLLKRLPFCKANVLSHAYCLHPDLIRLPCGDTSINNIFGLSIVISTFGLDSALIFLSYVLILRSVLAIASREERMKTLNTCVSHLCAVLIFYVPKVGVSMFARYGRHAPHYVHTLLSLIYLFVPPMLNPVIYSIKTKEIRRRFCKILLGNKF
Procedure, shortened: as §1

[10] = target: T10, UniProt Q920P1
T10 sequence (whole entry): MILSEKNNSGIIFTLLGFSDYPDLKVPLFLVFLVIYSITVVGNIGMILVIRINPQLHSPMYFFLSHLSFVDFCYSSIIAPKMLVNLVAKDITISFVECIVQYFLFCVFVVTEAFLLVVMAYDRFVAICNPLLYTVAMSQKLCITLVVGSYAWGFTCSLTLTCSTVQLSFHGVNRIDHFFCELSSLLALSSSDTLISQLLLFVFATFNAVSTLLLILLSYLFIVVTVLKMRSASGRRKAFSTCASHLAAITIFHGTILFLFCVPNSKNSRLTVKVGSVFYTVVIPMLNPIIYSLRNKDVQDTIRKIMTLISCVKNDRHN
Procedure, shortened: as §1

SMILES | odorant receptor agonist call [1] | odorant receptor agonist call [2] | odorant receptor agonist call [3] | odorant receptor agonist call [4] | odorant receptor agonist call [5] | odorant receptor agonist call [6] | odorant receptor agonist call [7] | odorant receptor agonist call [8] | odorant receptor agonist call [9] | odorant receptor agonist call [10]
CCCCOC(=O)C(C)OC(=O)CCC (configuration not stated) | inactive | inactive | inactive | inactive | inactive | inactive |  |  |  | 
CCCCCO | inactive | inactive | inactive | inactive | inactive | inactive | inactive |  |  | 
Cc1ccc(C(C)C)c(O)c1 |  |  | inactive | inactive |  | inactive |  | inactive | inactive | 
CCCCCOC(=O)CC |  |  | inactive | inactive |  | inactive |  | inactive | inactive | 
CCc1ccccc1O |  |  | inactive | inactive |  | inactive |  | inactive | inactive | 
CNc1ccccc1C(=O)OC |  |  | inactive | inactive |  | inactive |  | inactive | inactive | 
O=C(O)CCCCCBr | active |  | inactive | inactive |  | active | inactive | inactive | inactive | 
OCCCCCCCCCO |  |  | inactive | inactive |  | inactive |  | inactive | inactive | 
O=C([O-])CCCCCCCC(=O)[O-].[H+].[H+] | inactive |  | inactive | inactive |  | inactive | inactive | inactive | inactive | 
CC(C)=CCCC(C)=CCO | inactive | inactive | inactive | inactive | inactive | inactive |  | inactive | inactive | inactive
O=C(O)C1CCC1 |  |  | inactive | inactive |  | inactive |  | inactive | active | 
CC1(C)CC(=O)CC(=O)C1 |  |  | inactive | inactive |  | inactive |  | inactive | inactive | 
COc1cc(C(=O)O)ccc1O | inactive | active | inactive | inactive | inactive | inactive |  | inactive | inactive | inactive
O=C(OCc1ccccc1)c1ccccc1O |  |  | inactive | inactive |  | inactive |  | inactive | inactive | 
O=C(O)CCCCBr | inactive |  |  |  |  |  | inactive |  |  | 

From the M2OR odorant receptor database
